Results on 97 compounds are retold here after PubChem BioAssay AID1230 (PCMD, 2008).

Molecules are shown by their SMILES. The whole screen tested about 210,000 compounds, of which about 220 (0.1%) were called active. The list comes from a sample in which actives are over-represented; it also holds similar structures and randomly drawn compounds. A number with no mark means an inactive call.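 The calls were made as follows: active = signal enhancement of 30% or more; inactive = the rest.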

Sequence of E3 ubiquitin-protein ligase Mdm2 (Homo sapiens) (Q00987 whole entry, looked up, the tested form may be a part): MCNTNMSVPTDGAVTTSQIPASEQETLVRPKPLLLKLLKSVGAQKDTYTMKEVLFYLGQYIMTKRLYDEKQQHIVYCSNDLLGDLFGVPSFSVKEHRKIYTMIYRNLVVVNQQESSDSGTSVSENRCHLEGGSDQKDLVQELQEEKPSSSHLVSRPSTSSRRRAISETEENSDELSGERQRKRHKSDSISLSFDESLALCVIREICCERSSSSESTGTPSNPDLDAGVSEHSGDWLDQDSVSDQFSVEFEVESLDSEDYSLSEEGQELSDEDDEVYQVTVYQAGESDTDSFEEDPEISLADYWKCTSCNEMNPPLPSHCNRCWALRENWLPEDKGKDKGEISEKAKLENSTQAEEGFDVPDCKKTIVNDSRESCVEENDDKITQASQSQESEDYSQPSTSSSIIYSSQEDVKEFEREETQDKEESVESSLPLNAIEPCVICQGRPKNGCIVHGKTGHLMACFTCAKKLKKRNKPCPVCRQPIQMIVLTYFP

This assay concerns the target E3 ubiquitin-protein ligase Mdm2 (Homo sapiens) (UniProt Q00987). Briefly: MDM2-luciferase reporter signal enhancers, primary screen, MDM2 E3 ligase inhibitor project, cell-based, luminescence, 1536-well (AID 1230).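 Also: higher signal means inhibition of MDM2 E3 ligase activity.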 The following applies: cell-based MDM2 ubiquitination luciferase reporter, 2 h; at 5 µM; active compounds read high; 0 = plate control, 100 = twice control, blank-subtracted. In short, it runs like this: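 Test system: mammalian cells stably expressing self-ubiquitinating, self-degrading MDM2 E3–luciferase fusion; Amount: 2000 cells in each well; Medium: DMEM; Schedule: 4 h settle plus 2 h compound, 37 °C; Technique: SteadyLite luciferase luminescence after 15 min room-temperature reagent incubation; Benchmarks: plate control and blank wells.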
`Cc1cc([N+](=O)[O-])nn1Cc1ccc(F)cc1`: the signal enhancement is -10.9%.
Under `CCc1ccccc1N1CN(Cc2ccco2)CNC1=S` stands 2.19%; under `C/C(=N\NC(=O)c1cccnc1)c1ccc(-c2ccccc2)cc1`, -9.97%.
As for `Cc1noc(C)c1-c1nc(CSc2ccc(Cl)cc2)no1`, the signal enhancement is -16.2%.
Under `O=C(NCCC1=CCCCC1)c1ccc(Cl)c([N+](=O)[O-])c1` stands 59.6% (active); under `Cc1onc(NC(=O)c2ccc([N+](=O)[O-])o2)c1Br`, -5.7%.
With `Cc1ccc(/C=N/NC(=S)Nc2cccc(S(=O)(=O)N(C)C)c2)o1`, the signal enhancement is -13.3%.
The same measure for `CC(C)(C)c1cc(P(=O)(c2ccccc2)c2ccccc2)ccc1O`: -14%.
`CCS(=O)(=O)c1cc([N+](=O)[O-])c(Sc2ccccc2N)s1`: the signal enhancement is -43.9%.
The same measure for `C=CCC1(C#N)C(=S)NC(C)=C(C(=O)OCC)C1c1ccccc1` (configuration not stated): 9.19%; for `Cc1c(C(=O)N(Cc2ccccc2)Cc2cccnc2)cnn1-c1ccc(F)cc1`: -11.7%; for `COc1ccc(C(=O)Nc2ccc(NC(=O)C(C)C)nc2)cc1`: -20.6%.
The same measure for `CC1=NOC(=O)/C1=C\c1ccccc1`: -4.01%.
The same measure for `CC(=O)Nc1ccc(OCC(=O)NCc2ccc(C)cc2)cc1`: -12.3%; for `COCCNc1nc(-c2ccccc2)nc2c1oc1ccccc12`: -11.4%.
Take `CCOC(=O)c1c(NC(=S)NC)sc2c1CCCC2`: the signal enhancement was -8.08%.
Under `COc1ccc(/C=C/C(=O)Nc2ccc3c(c2)OCCO3)cc1OC` stands -7.44%; under `CCN(CC)CCn1c(N)c(S(=O)(=O)c2ccccc2)c2nc3ccccc3nc21`, -7.92%; under `COc1ccc(CS(=O)/C(Cl)=C(/Cl)C(=O)Nc2ccc(OC)nc2)cc1` (configuration not stated), 53.8% (active).
The same measure for `COc1cc(C=O)ccc1Oc1nnnn1-c1ccccc1`: -12.6%; for `N#CC1=C(N)Oc2c(ccc3cccnc23)C1c1ccncc1` (configuration not stated): -12.4%.
The same measure for `CC1(C)CCSC(/C=C/c2ccccc2)=N1`: 3.53%.
`CCCN(c1ccc(C)cc1)c1nc(=O)c2cccnc2s1`: the signal enhancement is -10%.
The same measure for `Cc1nc2c(ncn2-c2ccccc2)c(=O)n1NC(=O)CN1CCCC1`: -14.3%; for `CS(=O)(=O)c1ccc2nnn(OCC(=O)Nc3cccc(C#N)c3)c2c1`: -16.9%; for `CCC/C(C)=N\Nc1nc2c(c(=O)n(C)c(=O)n2C)n1C`: -9.83%.
Take `Cc1nc(-c2ccccc2)sc1-c1nnc(C2CC2)o1`: the signal enhancement was -9.04%.
Under `CNC(=S)NNC(=O)c1oc2nc(-c3ccccc3)cc(-c3ccco3)c2c1N` stands -16.3%.
Under `Cc1nc(SCc2ccc(F)cc2)c([N+](=O)[O-])[nH]1` stands 30.6% (active).
For `CC(C)C[C@H](CO)Nc1nc(N(C)c2cccc(Cl)c2)c2ncn(C(C)C)c2n1`, the signal enhancement was 10%.
Under `Cn1nc(C(C)(C)C)c(NC(=O)c2sccc2Cl)c1C(C)(C)C` stands -2.73%.
Under `COc1ccccc1C1CCN(c2ccc([N+](=O)[O-])cn2)CC1` stands -10.5%; under `CCCc1nc2oc3c(=O)[nH]cnc3c2c2c1COC(C)(C)C2`, 1.7%; under `Clc1ccc(C[n+]2cc(-c3ccc(Cl)cc3)n3c2CCC3)cc1`, -12.4%.
Under `CCCC(=O)Nc1nnc(-c2ccccc2)o1` stands -6.24%; under `CC1CN(c2nc(Nc3ccccc3)nc(N)c2[N+](=O)[O-])CC(C)O1` (configuration not stated), -20.6%.
Regarding `Oc1c(CN2CCN(c3ccc(F)cc3)CC2)cc(Cl)c2cccnc12`, the signal enhancement is 9.75%.
The same measure for `COc1ccc(Cc2cc(-c3ccc(F)cc3)n[nH]c2=O)cc1`: -10.5%; for `O=C(NCCCN1CCN(c2ccccc2F)CC1)C1CCC(=O)N1C1CCCCC1` (configuration not stated): -15.4%; for `O=C(CCCCCN1C(=O)c2cccc3cccc(c23)C1=O)NCc1ccco1`: -8.79%.
The same measure for `Cc1cc(C)nc(SCc2cn3c(C)cc(C)nc3n2)n1`: -13.6%; for `CCC(C)(C)NC(=O)C(c1ccc(O)cc1)N(C(=O)Cn1nnc2ccccc21)c1ccc(NC(C)=O)cc1` (configuration not stated): -11.7%.
The same measure for `CCCc1nc2c(c(=O)c3ccccc3n2C)c(=O)n1-c1cc(C)cc(C)c1`: -9.46%; for `Cc1cc(C)cc(NS(=O)(=O)c2ccc(F)cc2)c1`: -8.71%.
Regarding `Cc1noc(C)c1COC(=O)COc1ccc(-c2ccccc2)cc1`, the signal enhancement was -6.72%.
With `COc1ccc(CCNC(=O)C2CC3Cn4c(nc5cc(C)c(C)cc54)C3N2C)cc1` (configuration not stated), the signal enhancement is 13%.
The same measure for `O=C(NN1C(=O)C2C(C1=O)C1C=CC2C12CC2)c1ccccc1Cl` (configuration not stated): -6.98%; for `COc1ccc(NC2=CC(=S)NC(C)(C)C2)cc1`: -2.53%.
Under `COc1ccc(COCC(O)CN2CCC(C(N)=O)CC2)cc1` (configuration not stated) stands -1.62%; under `CNC(=O)C(NC(=O)c1ccccc1)=C(C)C`, -12.3%.
The same measure for `O=C(CCS(=O)(=O)Cc1ccccc1F)NCCCN1CCCCC1`: 35.1% (active); for `Cc1cc(=O)oc2cc(OCCC[n+]3ccccc3)ccc12`: -9.35%.
In the case of `CCCCNC(=O)OCCSCCS(=O)(=O)c1ccc(Cl)cc1`, the signal enhancement is -11.5%.
The same measure for `Cc1onc(-c2ccc(Cl)cc2)c1-c1ccnn1S(=O)(=O)c1ccc(Cl)cc1`: -0.58%; for `COc1ccccc1OCC(=O)O/N=C(\N)c1ccccn1`: -10.7%; for `Cc1ccc(NC(=O)OCc2cncs2)cc1`: -21.3%.
Under `CC(=O)N(OCc1ccc(OC(C)C)c(Cl)c1)C(C)=O` stands -12.5%; under `Cn1c(CSCC(=O)Nc2ccccc2)nnc1SCc1ccccc1`, -7.31%.
The same measure for `COCc1cc(=O)oc2cc(NS(=O)(=O)c3ccc(C)cc3)ccc12`: -14.3%.
Regarding `CCNC(=O)CCc1nc(-c2ccc(C)cc2)no1`, the signal enhancement was 8.03%.
Under `CN(Cc1nc(-c2cnccn2)no1)Cc1n[nH]c2c1CCCCC2` stands -8.5%.
Under `CCOc1ccc(C2NC(=S)NC3=C2CCc2ccccc23)cc1` (configuration not stated) stands -16.9%; under `O=C(CSc1nnnn1-c1ccc(O)cc1)c1ccc(F)cc1`, -12.1%; under `COc1ccc(NC(=O)C2=C(C)NC(=O)NC2c2ccccc2[N+](=O)[O-])cc1` (configuration not stated), -9.62%.
Consider `O=C(Nc1ccc(N2CCOCC2)nc1)c1c(F)cccc1F`, for which the signal enhancement is -15%.
Under `COc1ccc(NC(=O)/C(Cl)=C(/Cl)S(=O)Cc2ccc(C)cc2)cn1` (configuration not stated) stands 72.4% (active); under `CCOC(=O)CNC(=O)CSc1nnnn1-c1cc(C)ccc1C`, 16.5%.
The same measure for `Cc1cc(C)cc(OCC(=O)NNC(=O)c2cc3ccccc3oc2=O)c1`: 1.34%; for `Cn1c2ccc(F)cc2c2nnc(NN)nc21`: -2.02%.
The same measure for `O=C(CCl)Nc1cccc(CP(=O)(c2ccccc2)c2ccccc2)c1`: -14.8%.
With `S=C(NNC(=S)NC1CC2CCC1C2)NC1CC2C=CC1C2` (configuration not stated), the signal enhancement is -3.28%.
The same measure for `COc1ccccc1CNC(=O)Cn1c(=O)oc2cc(Cl)ccc21`: -8.67%; for `COC(=O)C1=C(N)Oc2cc(C)[nH]c(=O)c2C1c1ccc(Cl)cc1` (configuration not stated): -10.2%; for `Cc1cc(SCC(=O)c2ccccc2)nc(SCC(=O)c2ccccc2)n1`: -22.4%.
The same measure for `CCOC(=O)CC1C(=O)NCCN1c1nc2c(C)cccn2c(=O)c1/C=C1\SC(=S)N(C(C)CC)C1=O` (configuration not stated): -24.8%.
The same measure for `CSc1nnnn1-c1c(C)cc(C)cc1C`: -3.25%; for `O=C(NCCCn1ccnc1)C(=O)NCC1OCCN1S(=O)(=O)c1cc(F)ccc1F` (configuration not stated): -1.11%.
In the case of `O=C(CCN1C(=O)c2ccccc2C1=O)NNC(=O)c1ccc(Cl)cc1Cl`, the signal enhancement was -8.02%.
In the case of `O=C1C2C3C=CC(C3)C2C(=O)N1c1ccc(S(=O)(=O)Nc2nccs2)cc1` (configuration not stated), the signal enhancement is -8.32%.
Under `COc1cccc(C2Nc3cccc4cccc(c34)N2)c1` stands -2.34%; under `CNC(=O)c1csc(Cc2c(Cl)sc3ccc(Cl)cc23)n1`, -3.68%; under `OC(c1nnc(-c2ccccc2)o1)c1cccs1` (configuration not stated), 31.9% (active).
Under `COc1ccc(/C=C/C(=O)Nc2cccnc2)cc1OC` stands -3.38%; under `NS(=O)(=O)c1ccc(NC(=O)COC(=O)c2cc3ccccc3oc2=O)cc1`, -3.08%; under `O=c1oc(-c2ccccc2NS(=O)(=O)c2ccc(Cl)cc2)nc2ccccc12`, -16.5%.
The same measure for `COc1cc(OC)c2ccc(=O)oc2c1C(CCN1CCN(c2ccccc2)CC1)c1ccc2c(c1)OCO2` (configuration not stated): 6.23%; for `O=S(=O)(c1ccccc1)N1CN(Cc2ccc(F)cc2)c2nc3ccccc3nc21`: -0.23%.
For `O=C(Nc1cccc(Cl)c1)Nc1nnc(-c2ccccc2)o1`, the signal enhancement was -7.54%.
With `COc1cc(C(CCN2CCN(c3ccccc3)CC2)c2c(OC)cc(OC)c3ccc(=O)oc23)cc(OC)c1OC` (configuration not stated), the signal enhancement was 17.2%.
Under `O=S(=O)([N-]c1nc2ccccc2nc1-[n+]1ccc(Cc2ccccc2)cc1)c1ccc(Br)s1` stands -17.8%.
Take `COc1ccc(NC(=O)CSc2ncnc3[nH]ncc23)cc1`: the signal enhancement was -3.15%.
The same measure for `Cn1nnc2cc(C(=O)NCCC3=CCCCC3)ccc21`: -41.3%; for `C/C(=N\NC(=O)c1nc(C)cc(C)n1)c1ccccc1`: -2.38%.
The same measure for `CCOC(=O)Cn1nnnc1C`: 38.2% (active); for `CN(c1ccc(C(=O)NCCC2=CCCCC2)cc1)S(C)(=O)=O`: -36.2%.
With `O=C1N=C(N2CCc3ccccc3C2)S/C1=C\c1ccc(O)cc1`, the signal enhancement was -10.4%.
For the compound `O=C(N/N=C/c1ccccn1)c1cccnc1`, the signal enhancement is -13%.
